Measurements reported in ChEMBL document CHEMBL2062525, “Substituted 3-(5-imidazo[2,1-b]thiazolylmethylene)-2-indolinones and analogues: synthesis, cytotoxic activity, and study of the mechanism of action” (J Med Chem, 2012).

Columns and labels:
[1] = Cytotoxicity against human leukemia cells after 48 hrs; assay type: functional; details: Leukemia cell
Outline: (§1)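 NCI 60-cell panel (subpanels include leukemia and prostate). […] Percent growth relative to untreated control; some repeats averaged over two experiments.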

NSCLC = assay: Cytotoxicity against human NSCLC cells after 48 hrs; assay type: functional
Outline: (§2)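 NCI 60-cell panel subpanel lines; compounds first screened at a single 10−5 M, then those passing threshold tested in five-concentration assay over 10−9 to 10−4 M (some to 10−3 M), 48 h exposure. Growth relative to untreated control measured as cell protein; GI50, TGI and LC50 derived; some values are means of two experiments.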

[2] = Cytotoxicity against human COLON cells after 48 hrs; assay type: functional; outline: as §2
[3] = Cytotoxicity against human CNS cancer cells after 48 hrs; assay type: functional; details: Cancer cell lines; outline: as §2
[4] = Cytotoxicity against human melanoma cells after 48 hrs; assay type: functional; details: Melanoma cell; for CC50: read-out: LC50 (the source's name); outline: as §2
[5] = Cytotoxicity against human ovarian cancer cells after 48 hrs; assay type: functional; details: Cancer cell lines; outline: as §2
[6] = Cytotoxicity against human renal cancer cells after 48 hrs; assay type: functional; details: Cancer cell lines; for CC50: read-out: LC50 (the source's name); outline: as §2
[7] = Cytotoxicity against human prostate cancer cells after 48 hrs; assay type: functional; details: Cancer cell lines; outline: as §1
[8] = Cytotoxicity against human breast cancer cells after 48 hrs; assay type: functional; details: Cancer cell lines; outline: as §2
[9] = Inhibition of bovine brain tubulin assembly after 20 mins; set-up: species or system Bos taurus
Bos taurus = species on record: Bos taurus; assay: Displacement of [3H]colchicine from bovine brain tubulin at 5 uM after 10 mins

COc1nc2sccn2c1/C=C1/C(=O)Nc2cc(Cl)ccc21
GI50 [1]: 0.14 µM
TGI [1]: 5.37 µM
GI50 (NSCLC): 1.29 µM
TGI (NSCLC): 79.4 µM
GI50 [2]: 0.33 µM
LC50 (concentration giving 50% net cell kill) [2]: 79.4 µM
TGI [2]: 22.4 µM
GI50 [3]: 0.35 µM
LC50 [3]: 75.9 µM
TGI [3]: 16.2 µM
GI50 [4]: 0.21 µM
TGI [4]: 34.7 µM
CC50 [4]: 93.3 µM
GI50 [5]: 0.65 µM
LC50 (concentration killing 50% of starting cells) [5]: 89.1 µM
TGI [5]: 21.4 µM
GI50 [6]: 0.62 µM
TGI [6]: 49 µM
CC50 [6]: 85.1 µM
GI50 [7]: 0.39 µM
TGI [7]: 69.2 µM
GI50 [8]: 0.54 µM
TGI [8]: 58.9 µM
IC50 [9]: 13 µM
inhibition (Bos taurus): 53%

O=C1Nc2ccc(Cl)cc2C1=Cc1c(-c2ccccn2)nc2sccn12 (mixture of isomers)
GI50 [1]: 0.28 µM
LC50 (concentration killing 50% of cells) [1]: 69.2 µM
TGI [1]: 7.08 µM
GI50 (NSCLC): 1.78 µM
LC50 (NSCLC): 58.9 µM
TGI (NSCLC): 18.2 µM
GI50 [2]: 0.52 µM
LC50 (concentration giving 50% net cell kill) [2]: 33.9 µM
TGI [2]: 10.5 µM
GI50 [3]: 0.71 µM
LC50 [3]: 66.1 µM
TGI [3]: 22.4 µM
GI50 [4]: 0.68 µM
TGI [4]: 11.8 µM
CC50 [4]: 51.3 µM
GI50 [5]: 1.62 µM
LC50 (concentration killing 50% of starting cells) [5]: 50.1 µM
TGI [5]: 17.4 µM
GI50 [6]: 1.15 µM
TGI [6]: 10.5 µM
CC50 [6]: 43.6 µM
GI50 [7]: 1.26 µM
LC50 (concentration killing 50% of cells) [7]: 47.9 µM
TGI [7]: 19.1 µM
GI50 [8]: 0.45 µM
LC50 [8]: 42.7 µM
TGI [8]: 7.76 µM
IC50 [9]: > 20 µM
inhibition (Bos taurus): 13%

Cc1nn2c(/C=C3/C(=O)Nc4c3ccc3ccccc43)c(C)nc2s1
GI50 [1]: 0.17 µM
LC50 (concentration killing 50% of cells) [1]: 66.1 µM
TGI [1]: 3.31 µM
GI50 (NSCLC): 0.87 µM
LC50 (NSCLC): 74.1 µM
TGI (NSCLC): 15.5 µM
GI50 [2]: 0.35 µM
LC50 (concentration giving 50% net cell kill) [2]: 49 µM
TGI [2]: 6.61 µM
GI50 [3]: 0.39 µM
LC50 [3]: 46.8 µM
GI50 [4]: 0.68 µM
TGI [4]: 17 µM
CC50 [4]: 70.8 µM
GI50 [5]: 0.91 µM
LC50 (concentration killing 50% of starting cells) [5]: 56.2 µM
TGI [5]: 11.8 µM
GI50 [6]: 0.83 µM
TGI [6]: 10.5 µM
CC50 [6]: 56.2 µM
GI50 [7]: 0.38 µM
LC50 (concentration killing 50% of cells) [7]: 15.1 µM
TGI [7]: 5.13 µM
GI50 [8]: 0.3 µM
LC50 [8]: 75.9 µM
TGI [8]: 6.31 µM
IC50 [9]: 16 µM
inhibition (Bos taurus): 45%

COc1ccc2c(c1)C(=Cc1c(OC)nc3sccn13)C(=O)N2C (mixture of isomers)
GI50 [1]: 0.16 µM
LC50 (concentration killing 50% of cells) [1]: 79.4 µM
GI50 (NSCLC): 1.02 µM
TGI (NSCLC): 58.9 µM
GI50 [2]: 0.35 µM
LC50 (concentration giving 50% net cell kill) [2]: 87.1 µM
TGI [2]: 24 µM
GI50 [3]: 0.38 µM
TGI [3]: 18.6 µM
GI50 [4]: 0.79 µM
TGI [4]: 72.4 µM
CC50 [4]: 91.2 µM
GI50 [5]: 0.63 µM
TGI [5]: 31.6 µM
GI50 [6]: 0.71 µM
TGI [6]: 53.7 µM
GI50 [7]: 0.55 µM
GI50 [8]: 0.49 µM
TGI [8]: 49 µM
IC50 [9]: 3.8 µM
inhibition (Bos taurus): 45%

O=C1Nc2cc(Cl)ccc2C1=Cc1c(-c2ccccn2)nc2sccn12 (mixture of isomers)
GI50 [1]: 0.06 µM
TGI [1]: 4.57 µM
GI50 (NSCLC): 0.33 µM
LC50 (NSCLC): 49 µM
TGI (NSCLC): 28.8 µM
GI50 [2]: 0.11 µM
LC50 (concentration giving 50% net cell kill) [2]: 46.8 µM
TGI [2]: 21.9 µM
GI50 [3]: 0.17 µM
LC50 [3]: 38 µM
TGI [3]: 6.03 µM
GI50 [4]: 0.12 µM
TGI [4]: 15.1 µM
CC50 [4]: 38.9 µM
GI50 [5]: 0.27 µM
LC50 (concentration killing 50% of starting cells) [5]: 36.3 µM
TGI [5]: 11.5 µM
GI50 [6]: 0.25 µM
TGI [6]: 15.8 µM
CC50 [6]: 42.7 µM
GI50 [7]: 0.15 µM
TGI [7]: 31.6 µM
GI50 [8]: 0.21 µM
LC50 [8]: 46.8 µM
TGI [8]: 12.6 µM
IC50 [9]: 9.3 µM
inhibition (Bos taurus): 48%

COc1nc2sccn2c1/C=C1/C(=O)Nc2ccc(Cl)cc21
GI50 [1]: 1.32 µM
TGI [1]: 26.3 µM
GI50 (NSCLC): 4.27 µM
TGI (NSCLC): 89.1 µM
GI50 [2]: 1.41 µM
TGI [2]: 64.6 µM
GI50 [3]: 3.31 µM
TGI [3]: 40.7 µM
GI50 [4]: 3.72 µM
TGI [4]: 40.7 µM
GI50 [5]: 3.47 µM
TGI [5]: 46.8 µM
GI50 [6]: 3.31 µM
TGI [6]: 58.9 µM
GI50 [7]: 3.98 µM
TGI [7]: 81.3 µM
GI50 [8]: 2.45 µM
TGI [8]: 74.1 µM

COc1nc2sccn2c1/C=C1/C(=O)Nc2cccc(Cl)c21
GI50 [1]: 2.19 µM
TGI [1]: 64.6 µM
GI50 (NSCLC): 7.08 µM
TGI (NSCLC): 70.8 µM
GI50 [2]: 3.72 µM
TGI [2]: 91.2 µM
GI50 [3]: 6.31 µM
LC50 [3]: 87.1 µM
TGI [3]: 32.4 µM
GI50 [4]: 4.9 µM
TGI [4]: 60.3 µM
GI50 [5]: 4.68 µM
LC50 (concentration killing 50% of starting cells) [5]: 97.7 µM
TGI [5]: 43.6 µM
GI50 [6]: 7.08 µM
TGI [6]: 49 µM
CC50 [6]: 89.1 µM
GI50 [7]: 13.2 µM
GI50 [8]: 3.24 µM
LC50 [8]: 93.3 µM
TGI [8]: 50.1 µM
